Results as given in PubChem BioAssay AID504405 (Broad Institute, 2011).
Results filed as inconclusive are left out. Active and inactive are the calls of the source.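 How the source made its calls: active means fitted curve crosses 10% of positive-control caspase signal within tested doses in every repeat test; inconclusive means repeat tests disagree, or any test inconclusive; inactive means the rest.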

Test system: not listed separately
Test: non-primed MEF caspase induction – cell-based, wild-type MEF, CaspaseGlo luminescence, dry powder, set 3, counter-screen for A1 inhibitor project, dose response (AID 504405)
Conditions: wild-type MEF caspase activation, CaspaseGlo luminescence, 3 h; at 35 µM (top of the series)
How it was run: (§1)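 test system = wild-type mouse embryonic fibroblasts, unprimed, not A1-dependent | quantity = 2500 cells/well | buffer or medium = RPMI-1640 growth medium with 10% FBS | dosing = compound added by pin transfer | timing = 3 h compound at 37 °C, 1 h CaspaseGlo at RT | signal = luminescence with CaspaseGlo caspase reagent | evaluation = caspase activation as toxicity flag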

**Q.** With COc1nc2ccccc2c(Sc2ccc(C)cc2)c1[N+](=O)[O-] as the compound, how does the caspase activation read?
**A.** 0.723% (inactive)

**Q.** For COCCn1c(=O)c(Sc2ccc(C)cc2)c(Sc2ccc(C)cc2)c2ccccc21, which caspase activation is on record?
**A.** 0.603% (inactive)

**Q.** For Cn1c(=O)c(Sc2ccccn2)c(Sc2ccccn2)c2ccccc21, which caspase activation is on record?
**A.** 0.793% (inactive)

**Q.** For CCn1c(=O)c([N+](=O)[O-])c(Sc2ccc(C)cc2)c2ccccc21, which caspase activation is on record?
**A.** 0.226% (inactive)

**Q.** For Cc1ccc(S(=O)(=O)c2c([N+](=O)[O-])c(=O)n(C)c3ccccc23)cc1, which caspase activation is on record?
**A.** -0.89% (inactive)

**Q.** Which caspase activation does the source give for COc1ccc(CCNc2nc(N3CCCC3)nc(N3CCCC3)n2)cc1OC here?
**A.** -0.327% (inactive)

**Q.** With COc1ccc(N2CCN(c3nc(NCCc4ccc(OC)c(OC)c4)nc(N4CCOCC4)n3)CC2)cc1 as the compound, how does the caspase activation read?
**A.** 0.165% (inactive)

**Q.** For COCCn1c(=O)c([N+](=O)[O-])c(Cl)c2ccccc21, which caspase activation is on record?
**A.** -0.545% (inactive)

**Q.** With Cc1ccc(Sc2c(Sc3ccc(C)cc3)c3ccccc3n(C)c2=O)cc1 as the compound, how does the caspase activation read?
**A.** 0.922% (inactive)

**Q.** For Cn1c(=O)c([N+](=O)[O-])c(S(C)(=O)=O)c2ccccc21, which caspase activation is on record?
**A.** -0.856% (inactive)

**Q.** Which caspase activation does the source give for COc1nc2ccccc2c(Cl)c1[N+](=O)[O-] here?
**A.** 6.45% (inactive)

**Q.** With O=C(COc1ccc(Cl)cc1Cl)NNc1nc(N2CCOCC2)nc(N2CCOCC2)n1 as the compound, how does the caspase activation read?
**A.** -0.598% (inactive)

**Q.** Which caspase activation does the source give for COc1c([N+](=O)[O-])c(=O)n(C)c2ccccc12 here?
**A.** 0.426% (inactive)

**Q.** With O=c1[nH]c2ccccc2c(O)c1[N+](=O)[O-] as the compound, how does the caspase activation read?
**A.** 0.522% (inactive)

**Q.** With Cc1ccc(Sc2c([N+](=O)[O-])c(=O)n(C)c3ccccc23)cc1 as the compound, how does the caspase activation read?
**A.** 5.89% (inactive)

**Q.** For COc1ccc(CCNc2nc(N3CCOCC3)nc(N3CCOCC3)n2)cc1OC, which caspase activation is on record?
**A.** 0.145% (inactive)

**Q.** Which caspase activation does the source give for CCn1c(=O)c(Sc2ccc(C)cc2)c(Sc2ccc(C)cc2)c2ccccc21 here?
**A.** 0.52% (inactive)

**Q.** For C/C(=N\Nc1nc(N2CCCCC2)nc(N2CCCCC2)n1)c1ccc(F)cc1, which caspase activation is on record?
**A.** 0.38% (inactive)

**Q.** For Cc1ccc(Sc2c(Sc3ccc(C)cc3)c3ccccc3n(Cc3ccccc3)c2=O)cc1, which caspase activation is on record?
**A.** 0.126% (inactive)

Test system: wild-type MEF caspase activation, CaspaseGlo luminescence, 3 h
Test: as above
Conditions: not given
How it was run: as §1

**Q.** Which AC10 does the source give for O=c1c([N+](=O)[O-])c(Cl)c2ccccc2n1Cc1ccccc1 here?
**A.** 11.8 µM
